Measured values taken from ChEMBL document CHEMBL3352202 (J Med Chem, 2014).

Tests used:
[1] = Antiproliferative activity against human PPC1 cells after 96 hrs by SRB assay; format: functional, cell-based; conditions: PPC-1, 96 h
Summary of the method: (§1)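 Prostate cancer lines were exposed to compound for 96 h, with cell growth read by sulforhodamine B staining. Results are IC50 ± SEM.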

[2] = Antiproliferative activity against human PC3 cells after 96 hrs by SRB assay; format: functional, cell-based; conditions: PC-3, 96 h; summary of the method: as §1
[3] = Antiproliferative activity against mouse B16-F1 cells after 96 hrs by SRB assay; format: functional, cell-based; conditions: B16-F1, 96 h
[4] = test system: A-375; assay: Antiproliferative activity against human A375 cells after 96 hrs by SRB assay; format: functional, cell-based; conditions: A-375, 96 h
[5] = test system: DU-145; assay: Antiproliferative activity against human DU145 cells after 96 hrs by SRB assay; format: functional, cell-based; conditions: DU-145, 96 h; summary of the method: as §1
[6] = test system: LNCaP; assay: Antiproliferative activity against human LNCAP cells after 96 hrs by SRB assay; format: functional, cell-based; summary of the method: as §1
[7] = test system: Liver; assay: Half life in mouse liver microsomes at 0.5 uM by LC-MS/MS analysis
[8] = test system: Liver microsome; assay: Half life in human liver microsomes at 0.5 uM by LC-MS/MS analysis
[9] = test system: Liver microsome; assay: Half life in rat liver microsomes at 0.5 uM by LC-MS/MS analysis
[10] = biological target: T1, Tubulin (Bos taurus) (UniProt Q6B856+Q862L2+Q862F3); assay: Inhibition of bovine brain tubulin polymerization at 5 uM for 20 mins by spectrophotometry
Summary of the method: (§2)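 Bovine brain tubulin (0.4 mg, >97% pure) in general tubulin buffer pH 6.9 (80 mM PIPES, 2.0 mM MgCl2, 0.5 mM EGTA, 1 mM GTP) with compound at 5 or 10 μM, 37 °C. A340 was read each minute for 20 min, and percent inhibition was taken relative to vehicle.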

[11] = biological target: T1, Tubulin (Bos taurus); assay: Inhibition of bovine brain tubulin polymerization at 10 uM for 20 mins by spectrophotometry; summary of the method: as §2

Structure (SMILES) | IC50 [4] [nM] | IC50 [5] [nM] | IC50 [6] [nM] | t1/2 [7] [min] | t1/2 [8] [min] | t1/2 [9] [min] | inhibition [10] [%] | inhibition [11] [%] | IC50 [1] [nM] | IC50 [2] [nM] | IC50 [3] [nM]
COc1cc(C(=O)c2csc(-c3ccccc3)n2)cc(OC)c1OC |  |  |  |  |  |  |  |  | 43 | 21 | 55
COc1cc(-c2nccc3[nH]c(-c4ccc5[nH]ccc5c4)nc23)cc(OC)c1OC | 5 |  | 5 | 19.7 | 45.3 | 30.4 | 33 | 81 | 42 | 6 | 
COc1cc(-c2cccc3[nH]c(-c4ccc5[nH]ccc5c4)nc23)cc(OC)c1OC | 25 | 57 | 28 |  |  |  | 30 | 60 | 20 | 22 | 
COc1cc(C(=O)c2csc(-c3ccccc3)n2)cc(OC)c1OC(=O)CCl | 10800 | > 10000 | > 10000 |  |  |  |  |  | > 10000 | > 10000 | 3200
COc1cc(-c2cccc3[nH]c(-c4ccccc4)nc23)cc(OC)c1OC |  | 7800 | 2100 |  |  |  |  |  | 2100 | 2400 | 
COc1cc(C(=O)c2csc(Nc3ccc4[nH]ccc4c3)n2)cc(OC)c1OC | 25 | 24 | 13 |  |  |  |  |  | 15 | 12 | 84
COc1cc(C(=O)c2c[nH]c(Nc3ccccc3)n2)cc(OC)c1OC | > 30000 | > 30000 | > 30000 |  |  |  |  |  | > 30000 | > 30000 | > 30000
COc1cc(C(=O)c2csc(-c3ccccc3)n2)cc(OC)c1OC(=O)C(F)(F)F | 22200 | > 10000 | > 10000 |  |  |  |  |  | > 10000 | > 10000 | 8900
COCOc1c(OC)cc(C(=O)c2csc(-c3ccccc3)n2)cc1OC | 20 | 112 | 31 | 4 | 7.8 | 9.7 |  |  | 22 | 17 | 19

Further lines, with some results ahead:

IC50 [4] [nM] | IC50 [5] [nM] | IC50 [6] [nM] | t1/2 [7] [min] | t1/2 [8] [min] | t1/2 [9] [min] | inhibition [10] [%] | inhibition [11] [%] | Structure (SMILES) | IC50 [1] [nM] | IC50 [2] [nM] | IC50 [3] [nM]
600 | 4200 | 800 |  |  |  |  |  | COc1cc(-c2cccc3[nH]c(-c4c[nH]c5ccccc45)nc23)cc(OC)c1OC | 1300 | 900 | 
> 10000 | > 10000 | > 10000 |  |  |  |  |  | COc1cc(C(=O)c2csc(-c3ccccc3)n2)cc(OC)c1OCc1ccccc1 | > 10000 | > 10000 | 10600
3100 | 600 | 1400 |  |  |  |  |  | COc1cc(C(=O)c2csc(-c3ccccc3)n2)cc(OC)c1OCCN1C(=O)c2ccccc2C1=O | 600 | > 10000 | 1300
28 | 71 | 28 |  |  |  |  |  | COc1cc(C(=O)c2csc(Nc3ccccc3)n2)cc(OC)c1OC | 43 | 21 | 65
1100 | 4000 | 1600 |  |  |  |  |  | COc1cc(-c2cccc3[nH]c(-c4n[nH]c5ccccc45)nc23)cc(OC)c1OC | 1000 | 800 | 
527 | 464 | 117 |  |  |  |  |  | COc1cc(C(=O)c2csc(-c3ccccc3)n2)cc(OC)c1OCCN | 184 | 158 | 142
